A selection: hits, their analogues and other compounds. The true share with any hit is near 5.5%.
KCC2 mod: KCC2 cotransporter modulators, thallium flux, primary screen, cell-based, HEK293 KCC2, FluoZin-2 fluorescence, MLSMR; Solute carrier family 12 member 5 (Homo sapiens), Q9H2X9; KCC2 cells, thallium flux FluoZin-2 fluorescence; B-score of Tl+ flux slope (higher = more flux/activation; lower = inhibition) at 10 µM; hit rate 2.2% among 190,000; AID 1456, 2008;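 active means thallium flux slope and its plate-corrected score both differing from the plate sample mean at a set confidence after two filtering rounds, in either direction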;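 further: slope of fluorescence scaled to starting intensity during 10 to 20 s after thallium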
Target sequence (Q9H2X9 whole entry, looked up): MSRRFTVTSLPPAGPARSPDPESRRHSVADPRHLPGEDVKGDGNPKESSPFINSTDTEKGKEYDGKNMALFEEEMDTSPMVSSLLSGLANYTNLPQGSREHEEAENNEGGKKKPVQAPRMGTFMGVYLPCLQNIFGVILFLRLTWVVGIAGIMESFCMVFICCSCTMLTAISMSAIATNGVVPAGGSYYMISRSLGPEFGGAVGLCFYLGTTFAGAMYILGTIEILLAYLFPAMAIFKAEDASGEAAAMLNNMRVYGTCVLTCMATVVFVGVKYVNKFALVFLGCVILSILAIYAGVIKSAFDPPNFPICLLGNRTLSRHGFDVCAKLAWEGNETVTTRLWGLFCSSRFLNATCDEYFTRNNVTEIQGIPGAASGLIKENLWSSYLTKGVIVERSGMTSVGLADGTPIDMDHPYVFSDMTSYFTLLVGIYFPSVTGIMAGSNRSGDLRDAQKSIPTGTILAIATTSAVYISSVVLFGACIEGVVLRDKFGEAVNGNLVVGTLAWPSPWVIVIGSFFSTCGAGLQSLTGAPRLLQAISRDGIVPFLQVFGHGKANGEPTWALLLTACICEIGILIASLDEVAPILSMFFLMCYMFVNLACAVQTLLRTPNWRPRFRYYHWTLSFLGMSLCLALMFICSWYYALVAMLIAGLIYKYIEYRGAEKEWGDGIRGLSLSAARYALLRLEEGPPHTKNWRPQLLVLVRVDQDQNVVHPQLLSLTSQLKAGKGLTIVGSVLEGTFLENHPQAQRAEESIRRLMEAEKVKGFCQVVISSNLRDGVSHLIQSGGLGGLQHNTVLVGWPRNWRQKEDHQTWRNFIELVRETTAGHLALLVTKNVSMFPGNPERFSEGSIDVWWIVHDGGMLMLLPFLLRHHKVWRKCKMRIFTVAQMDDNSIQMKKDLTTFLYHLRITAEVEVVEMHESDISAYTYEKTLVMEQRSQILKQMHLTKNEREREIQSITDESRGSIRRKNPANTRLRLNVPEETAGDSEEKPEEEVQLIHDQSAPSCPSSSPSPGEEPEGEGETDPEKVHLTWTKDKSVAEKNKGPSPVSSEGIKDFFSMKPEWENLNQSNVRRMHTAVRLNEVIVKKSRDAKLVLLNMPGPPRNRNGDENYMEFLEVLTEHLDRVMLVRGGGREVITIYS
STAT3 activator: IL-6 driven STAT3 reporter potentiators, primary screen, U3A cells, luciferase, luminescence, MLSCN library | hit rate 0.91% among 190,000 | activation (% of control), % at 5.6 µM | IL-6 STAT3-luciferase reporter; 100% = signal with IL-6 EC80 alone | AID 871, 2007;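 active means activation above the screen-wide mean of compound activation plus 3 SD, cut at about 130% in these data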;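 further: 0% = background luminescence of wells with medium and substrate only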
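Test system: human U3A cells carrying STAT3-luciferase construct; control set: IL-6-only wells as 100% reference; timing: compound pre-incubation 1 h before IL-6, then 6 h stimulation at 37 °C; also added: IL-6 stimulus at 33 ng/mL final; evaluation: % activation versus median of IL-6-stimulated wells; detection: reporter luminescence signal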
STAT3 blocker: IL-6 driven STAT3 reporter inhibitors, primary screen, U3A cells, luciferase, luminescence, MLSCN library | hit rate 0.89% among 190,000 | IL-6 STAT3-luciferase reporter; host cell line lacks STAT1 | inhibition, % at 5.5 µM;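 active means inhibition above the mean inhibition across all screened compounds plus 3 SD, cut at about 44% in these data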;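 further: 0% = DMSO only wells and 100% = 100 µM nifuroxazide control wells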
HSV replic up: enhancers of HSV replication in host cells, fold increase, host cell viability | HSV replication augmentation in cells | maximum fold increase | hit rate 0.005% among 220,000; in the data active means maximum fold increase above about 1.5; inconclusive means no clear call, values can overlap the other calls; tested in PC3 cells
STAT1 blocker: STAT1 signaling inhibitors, primary screen, cell-based, HTS, luciferase reporter | NIH 3T3 STAT1-luciferase reporter, IFN-gamma, luminescence | inhibition, % at 5.5 µM | hit rate 0.35% among 200,000 | AID 920, 2007;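 active means inhibition above a set limit, the mean inhibition across all tested compounds plus 3 SD, cut at about 34% in these data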;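 further: 0% = IFN-gamma with DMSO and 100% = IFN-gamma with 300 µM nifuroxazide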
STAT1 activator: STAT1 signaling activators, primary screen, cell-based, HTS, luciferase reporter; NIH 3T3 STAT1-luciferase reporter, IFN-gamma, luminescence; 100% = IFN-gamma alone, no compound; activation (% of control), % at 5.5 µM; hit rate 2.6% among 200,000; AID 932, 2007;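 active means activation above the screen-wide mean activation plus 3 SD, cut at about 130% in these data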;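 further: raw ratio to IFN-gamma control signal so 100% means no change and 0% no light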
KCC2 sec1: KCC2 modulators in sodium-free buffer, confirmation, cell-based, HEK293 KCC2, thallium flux, secondary assay | shares compounds with KCC2 mod | FluoZin2 fluorescence; active compounds read high | normalised thallium flux (F/F0 slope) at 10 µM | hit rate 15% among 3,700 | AID 1713, 2009;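 active means thallium flux slope above the same plate's solvent-only control mean plus 3 SD; inconclusive means the two replicate wells disagree; inactive means no significant difference from solvent-only control wells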
KCC2 bumet counter: thallium flux persisting under bumetanide in KCC2 cells, confirmation, counter-screen for KCC2 modulator project, cell-based, HEK293 KCC2, FluoZin2, secondary assay 3. shares compounds with KCC2 mod. HEK293-KCC2 + bumetanide/ouabain; active compounds read high. normalized thallium flux at 10 µM. hit rate 49% among 3,700;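 active means thallium entry rate above the same plate's blocked-transporter control wells by more than 3 SD; inconclusive means the two repeat wells disagree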;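 further: raw slope of fluorescence over initial fluorescence between 10 and 20 s after thallium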
KCC2 secondary2: KCC2 modulators without ouabain present, confirmation, cell-based, HEK293 KCC2, thallium flux, FluoZin2, secondary assay 2; shares compounds with KCC2 mod; thallium flux FluoZin2 fluorescence; actives lie on both sides; F/F0 rise rate, 10–20 s post-thallium; normalized thallium flux at 10 µM; hit rate 23% among 3,700;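 active means thallium flux slope more than 3 SD above or below the plate's solvent-only control mean, mostly below; inconclusive means the two repeat wells disagreed; inactive means no significant shift from solvent-only controls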;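 further: raw slope with 0.1% DMSO as baseline and bumetanide as block control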
HEK counter1: thallium flux modulation in parental HEK cells, confirmation, counter-screen for KCC2 modulator project, cell-based, counterscreen 1 | AID 1716, 2009 | shares compounds with KCC2 mod | HEK293 parental cells, thallium flux FluoZin2, ouabain; baseline-ratio fluorescence slope, 10–20 s after thallium | hit rate 46% among 3,700 | thallium flux rate (normalised fluorescence) at 10 µM;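 active means thallium flux rate significantly above the same plate's solvent-only control wells, beyond their mean plus 3 SD; inconclusive means the two replicate wells gave conflicting results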
KCC2 ouabain: KCC2 inhibitors and activators, ouabain retest, confirmation, HEK-KCC2 cells. shares compounds with KCC2 mod. HEK293-KCC2, thallium flux FluoZin2 fluorescence; bidirectional: low = inhibitor, high = activator. raw Tl+ flux slope (below DMSO = inhibition, above = activation) at 10 µM. hit rate 48% among 3,700. AID 1717, 2009;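 active means thallium flux slope beyond 3 SD from same-plate DMSO control mean in most replicates, usually higher, sometimes lower; inconclusive means repeat tests gave conflicting results; inactive means no significant difference from controls in most replicates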;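 further: slope of initial-normalized fluorescence between seconds 10 and 20 after thallium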
HEK293 Tl flux2: native HEK Tl+ uptake effects, second counter-screen – HEK cells, counterscreen 2, counter-screen for KCC2 modulator project, confirmation; thallium flux slope at 10 µM; shares compounds with KCC2 mod; hit rate 33% among 3,700; HEK293 parental, thallium flux FluoZin-2 fluorescence slope;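 active means thallium flux slope above the same plate's solvent-control mean plus 3 SD in both duplicate wells; inconclusive means duplicate wells that disagreed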;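 further: run without ouabain in cells lacking the KCC2 cotransporter; slope of fluorescence scaled to its starting value between 10 and 20 s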
Active calls of the source: *.

How did CC(C)OCCCn1c(=S)[nH]c2ncccc2c1=O do in these assays?
KCC2 mod: 13*; STAT3 activator: 74; STAT3 blocker: 33; STAT1 blocker: 5; STAT1 activator: 96; KCC2 sec1: 0.017*; KCC2 bumet counter: 0.034*; KCC2 secondary2: 0.031; HEK counter1: 0.016*; KCC2 ouabain: 0.03*; HEK293 Tl flux2: 0.012*

Results for Cc1ccc(S(=O)(=O)NNC(=O)c2sc(=S)n(C)c2C)cc1 ?
KCC2 mod: 2; STAT3 activator: 103; STAT3 blocker: -5; HSV replic up: inactive; STAT1 blocker: -5; STAT1 activator: 104

Results for COC(=O)c1sccc1NS(=O)(=O)c1ccc(OC)cc1 ?
STAT3 activator: 100; STAT3 blocker: 7; HSV replic up: inactive; STAT1 blocker: 7; STAT1 activator: 94; KCC2 sec1: 0.0073; KCC2 bumet counter: 0.013*; KCC2 secondary2: 0.035; HEK counter1: 0.012*; KCC2 ouabain: inconclusive; HEK293 Tl flux2: 0.015*

Results for COc1ccc2c(C)cc3n[nH]c(=S)n3c2c1 ?
KCC2 mod: 27*; HSV replic up: inactive; KCC2 sec1: 0.023*; KCC2 bumet counter: 0.037*; KCC2 secondary2: inconclusive; HEK counter1: 0.028*; KCC2 ouabain: 0.031*; HEK293 Tl flux2: 0.029*

How did Fc1ccc(-n2ncc3c(SCc4cccnc4)ncnc32)cc1 do in these assays?
KCC2 mod: 21*; STAT3 activator: 77; STAT3 blocker: 29; HSV replic up: inactive; STAT1 blocker: -19; STAT1 activator: 118; KCC2 sec1: 0.019; KCC2 bumet counter: 0.026*; KCC2 secondary2: inconclusive; HEK counter1: 0.029*; KCC2 ouabain: 0.031*; HEK293 Tl flux2: 0.023*

How did CC(C)c1cc(NCC2CCCO2)n2c(nc3ccccc32)c1C#N (centres undefined) do in these assays?
KCC2 mod: -1.6; STAT3 activator: 97; STAT3 blocker: 3; HSV replic up: inactive; STAT1 blocker: 6; STAT1 activator: 92

How did C/C(=N\Nc1nc2ccccc2[nH]1)c1ccc2c(c1)OCCO2 do in these assays?
KCC2 mod: -2.7; STAT3 activator: 95; STAT3 blocker: 10; HSV replic up: inactive; STAT1 blocker: -9; STAT1 activator: 107

How did O=C(NNC(=S)Nc1cccc(Cl)c1)c1ccccc1OC(F)F do in these assays?
KCC2 mod: 6.4*; STAT3 activator: 94; STAT3 blocker: 10; HSV replic up: inactive; STAT1 blocker: 19; STAT1 activator: 83; KCC2 sec1: 0.01; KCC2 bumet counter: 0.033*; KCC2 secondary2: 0.034; HEK counter1: 0.017*; KCC2 ouabain: 0.036*; HEK293 Tl flux2: 0.012*

Results for Cc1ccccc1C1c2[nH]c3ccccc3c2CCN1Cc1cccn1-c1ncccn1 (centres undefined) ?
KCC2 mod: -0.82; HSV replic up: inactive

What do the screens show for `Cn1ncc(Cl)c1C(=O)NC(=S)Nc1sc2c(c1C#N)CCCCC2`?
KCC2 mod: 1.3; STAT3 activator: 97; STAT3 blocker: 8; HSV replic up: inactive; STAT1 blocker: -8; STAT1 activator: 108

What do the screens show for `C/C(=N\NC(=S)Nc1ccccc1C)c1cc2ccccc2o1`?
KCC2 mod: 40*; HSV replic up: inactive; KCC2 sec1: 0.008; KCC2 bumet counter: 0.047*; KCC2 secondary2: 0.048*; HEK counter1: 0.043*; KCC2 ouabain: 0.052*; HEK293 Tl flux2: 0.035*

What do the screens show for `COc1cccc(/C=C/c2ccncc2)c1OC`?
KCC2 mod: -0.34; STAT3 activator: 91; STAT3 blocker: 16; STAT1 blocker: 3; STAT1 activator: 97

Results for CC(=O)Nc1sc2c(c1C(N)=O)CCCC2 ?
KCC2 mod: 0.26; STAT3 activator: 105; STAT3 blocker: -5; HSV replic up: inactive; STAT1 blocker: -6; STAT1 activator: 105

What do the screens show for `Cn1c(=O)c(C(=O)Nc2ncccc2O)c(O)c2ccccc21`?
KCC2 mod: 1.5; STAT3 activator: 104; STAT3 blocker: 2; HSV replic up: inactive; STAT1 blocker: 11; STAT1 activator: 90

How did CCc1cc2cc(C)cc(C)c2[nH]c1=S do in these assays?
KCC2 mod: 124*; STAT3 activator: 92; STAT3 blocker: 17; HSV replic up: inactive; STAT1 blocker: -5; STAT1 activator: 103; KCC2 sec1: 0.0068; KCC2 bumet counter: 0.024*; KCC2 secondary2: 0.11*; HEK counter1: 0.11*; KCC2 ouabain: 0.086*; HEK293 Tl flux2: 0.11*
